Source: ChEMBL document CHEMBL1137348, “Determination of the binding mode of thienopyrimidinedione antagonists to the human gonadotropin releasing hormone receptor using structure-activity relationships, site-directed mutagenesis, and homology modeling” (J Med Chem, 2006)

Tests used:
[1] = target: Gonadotropin-releasing hormone receptor (Homo sapiens, UniProt P30968, Y284L); assay: Displacement of [His5, D-Tyr6]GnRH from GnRHR Y284L mutant expressed in COS7 cells; assay type: cell-based, COS-7
Summary of the method: (§1)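 Human GnRH-R mutants (all in F272(6.40)L background) electroporated into COS-7 cells. Membranes taken 36-48 h later and lysed by nitrogen cavitation. Shaken 2 h at room temperature, then filtered and scintillation counted.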

[2] = target: Gonadotropin-releasing hormone receptor (Homo sapiens, UniProt P30968, D302A); assay: Displacement of [His5, D-Tyr6]GnRH from GnRHR D302A mutant expressed in COS7 cells; assay type: cell-based, COS-7; summary of the method: as §1
Chain of Gonadotropin-releasing hormone receptor (Homo sapiens, UniProt P30968, D302A) (P30968 whole entry D302A): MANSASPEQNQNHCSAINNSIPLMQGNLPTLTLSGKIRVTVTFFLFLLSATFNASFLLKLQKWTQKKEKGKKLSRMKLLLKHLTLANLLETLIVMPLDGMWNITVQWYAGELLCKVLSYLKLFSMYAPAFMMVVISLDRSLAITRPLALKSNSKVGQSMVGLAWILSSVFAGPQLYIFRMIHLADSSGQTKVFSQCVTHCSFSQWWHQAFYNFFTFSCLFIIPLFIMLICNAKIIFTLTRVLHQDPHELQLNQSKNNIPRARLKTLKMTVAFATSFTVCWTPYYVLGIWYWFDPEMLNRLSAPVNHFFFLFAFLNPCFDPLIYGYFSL

[3] = target: Gonadotropin-releasing hormone receptor (Homo sapiens, UniProt P30968, F313L); assay: Displacement of [His5, D-Tyr6]GnRH from GnRHR F313L mutant expressed in COS7 cells; assay type: cell-based, COS-7; summary of the method: as §1
Chain of Gonadotropin-releasing hormone receptor (Homo sapiens, UniProt P30968, F313L) (P30968 whole entry F313L): as the sequence (P30968 whole entry D302A) above, with A302D, F313L counted along it

[4] = target: Gonadotropin-releasing hormone receptor (Homo sapiens, UniProt P30968, H306E); assay: Displacement of [His5, D-Tyr6]GnRH from GnRHR H306E mutant expressed in COS7 cells; assay type: cell-based, COS-7; summary of the method: as §1
Chain of Gonadotropin-releasing hormone receptor (Homo sapiens, UniProt P30968, H306E) (P30968 whole entry H306E): as the sequence (P30968 whole entry D302A) above, with A302D, H306E counted along it

[5] = target: Gonadotropin-releasing hormone receptor (Homo sapiens, UniProt P30968, L300A); assay: Displacement of [His5, D-Tyr6]GnRH from GnRHR L300A mutant expressed in COS7 cells; assay type: cell-based, COS-7; summary of the method: as §1
Chain of Gonadotropin-releasing hormone receptor (Homo sapiens, UniProt P30968, L300A) (P30968 whole entry L300A): as the sequence (P30968 whole entry D302A) above, with L300A, A302D counted along it

[6] = target: Gonadotropin-releasing hormone receptor (Homo sapiens, UniProt P30968, N27A); assay: Displacement of [His5, D-Tyr6]GnRH from GnRHR N27A mutant expressed in COS7 cells; assay type: cell-based, COS-7; summary of the method: as §1
Chain of Gonadotropin-releasing hormone receptor (Homo sapiens, UniProt P30968, N27A) (P30968 whole entry N27A): as the sequence (P30968 whole entry D302A) above, with N27A, A302D counted along it

[7] = target: Gonadotropin-releasing hormone receptor (Homo sapiens, UniProt P30968, Y290L); assay: Displacement of [His5, D-Tyr6]GnRH from GnRHR Y290L mutant expressed in COS7 cells; assay type: cell-based, COS-7; summary of the method: as §1
Chain of Gonadotropin-releasing hormone receptor (Homo sapiens, UniProt P30968, Y290L) (P30968 whole entry Y290L): as the sequence (P30968 whole entry D302A) above, with Y290L, A302D counted along it

[8] = target: Gonadotropin-releasing hormone receptor (Homo sapiens, UniProt P30968, F309Q); assay: Displacement of [His5, D-Tyr6]GnRH from GnRHR F309Q mutant expressed in COS7 cells; assay type: cell-based, COS-7; summary of the method: as §1
Chain of Gonadotropin-releasing hormone receptor (Homo sapiens, UniProt P30968, F309Q) (P30968 whole entry F309Q): as the sequence (P30968 whole entry D302A) above, with A302D, F309Q counted along it

[9] = target: Gonadotropin-releasing hormone receptor (Homo sapiens, UniProt P30968, Q208E); assay: Displacement of [His5, D-Tyr6]GnRH from GnRHR Q208E mutant expressed in COS7 cells; assay type: cell-based, COS-7; summary of the method: as §1
Chain of Gonadotropin-releasing hormone receptor (Homo sapiens, UniProt P30968, Q208E) (P30968 whole entry Q208E): as the sequence (P30968 whole entry D302A) above, with Q208E, A302D counted along it

[10] = target: Gonadotropin-releasing hormone receptor (Homo sapiens, UniProt P30968, D302N); assay: Displacement of [His5, D-Tyr6]GnRH from GnRHR D302N mutant expressed in COS7 cells; assay type: cell-based, COS-7; summary of the method: as §1
Chain of Gonadotropin-releasing hormone receptor (Homo sapiens, UniProt P30968, D302N) (P30968 whole entry D302N): as the sequence (P30968 whole entry D302A) above, with A302N counted along it

[11] = target: Gonadotropin-releasing hormone receptor (Homo sapiens, UniProt P30968, F309L); assay: Displacement of [His5, D-Tyr6]GnRH from GnRHR F309L mutant expressed in COS-7 cells; assay type: cell-based; summary of the method: as §1
Chain of Gonadotropin-releasing hormone receptor (Homo sapiens, UniProt P30968, F309L) (P30968 whole entry F309L): as the sequence (P30968 whole entry D302A) above, with A302D, F309L counted along it

[12] = target: Gonadotropin-releasing hormone receptor (Homo sapiens, UniProt P30968, M24I); assay: Displacement of [His5, D-Tyr6]GnRH from GnRHR M24I mutant expressed in COS7 cells; assay type: cell-based, COS-7; summary of the method: as §1
Chain of Gonadotropin-releasing hormone receptor (Homo sapiens, UniProt P30968, M24I) (P30968 whole entry M24I): as the sequence (P30968 whole entry D302A) above, with M24I, A302D counted along it

[13] = target: Gonadotropin-releasing hormone receptor (Homo sapiens, UniProt P30968, H306A); assay: Displacement of [His5, D-Tyr6]GnRH from GnRHR H306A mutant expressed in COS7 cells; assay type: cell-based, COS-7; summary of the method: as §1
Chain of Gonadotropin-releasing hormone receptor (Homo sapiens, UniProt P30968, H306A) (P30968 whole entry H306A): as the sequence (P30968 whole entry D302A) above, with A302D, H306A counted along it

[14] = target: Gonadotropin-releasing hormone receptor (Homo sapiens, UniProt P30968, F272L); assay: Displacement of [125I]-His5, D-Tyr6]GnRH from GnRHR F272L mutant expressed in COS7 cells; assay type: cell-based, COS-7; summary of the method: as §1
Chain of Gonadotropin-releasing hormone receptor (Homo sapiens, UniProt P30968, F272L) (P30968 whole entry F272L): as the sequence (P30968 whole entry D302A) above, with F272L, A302D counted along it

Chain of Gonadotropin-releasing hormone receptor (Homo sapiens, UniProt P30968, Y284L) (P30968 whole entry Y284L): as the sequence (P30968 whole entry D302A) above, with Y284L, A302D counted along it

Compound	IC50 [1]	IC50 [2]	IC50 [3]	IC50 [4]	IC50 [5]	IC50 [6]	IC50 [7]	IC50 [8]	IC50 [9]	IC50 [10]	IC50 [11]	IC50 [12]	IC50 [13]	IC50 [14]
CN(Cc1ccccc1)Cc1c(-c2ccc([N+](=O)[O-])cc2)sc2c1c(=O)n(-c1ccccc1)c(=O)n2Cc1c(F)cccc1F	> 10000 nM	1900 nM	> 10000 nM	> 10000 nM	> 10000 nM	1600 nM	1100 nM	> 10000 nM	> 10000 nM	1400 nM	> 10000 nM	> 10000 nM	3000 nM	600 nM
CN(Cc1ccccc1)Cc1c(-c2ccc(NC(=O)c3ccccc3)cc2)sc2c1c(=O)n(-c1ccccc1)c(=O)n2Cc1c(F)cccc1F	1500 nM	15 nM	400 nM	800 nM	22 nM	26 nM	20 nM	220 nM	31 nM	13 nM	100 nM	380 nM	400 nM	6 nM
CN(CCc1ccccn1)Cc1c(-c2ccc([N+](=O)[O-])cc2)sc2c1c(=O)n(-c1ccccc1)c(=O)n2Cc1c(F)cccc1F	2000 nM	58 nM	4500 nM	400 nM	110 nM	200 nM	900 nM	3600 nM	450 nM	40 nM	2650 nM	> 10000 nM	240 nM	52 nM
CN(Cc1ccccc1)Cc1c(-c2ccc(NC3=NCCN3)cc2)sc2c1c(=O)n(-c1ccccc1)c(=O)n2Cc1c(F)cccc1F	5000 nM	3300 nM	> 10000 nM	800 nM	1020 nM	480 nM	350 nM	5200 nM	1400 nM	2100 nM	1800 nM	> 10000 nM	4400 nM	240 nM

The remaining lines, values ahead:

IC50 [1]	IC50 [2]	IC50 [3]	IC50 [4]	IC50 [5]	IC50 [6]	IC50 [7]	IC50 [8]	IC50 [9]	IC50 [10]	IC50 [11]	IC50 [12]	IC50 [13]	IC50 [14]	Compound
> 10000 nM	1600 nM	> 10000 nM	7100 nM	> 10000 nM	1300 nM	1900 nM	> 10000 nM	5000 nM	1900 nM	> 10000 nM	> 10000 nM	3300 nM	1100 nM	CN(CCc1ccccc1)Cc1c(-c2ccc([N+](=O)[O-])cc2)sc2c1c(=O)n(-c1ccccc1)c(=O)n2Cc1c(F)cccc1F
> 10000 nM	390 nM	> 10000 nM	500 nM	1600 nM	370 nM	390 nM	> 10000 nM	1500 nM	530 nM	950 nM	4000 nM	710 nM	210 nM	CN(Cc1ccccc1)Cc1c(-c2ccc(N)cc2)sc2c1c(=O)n(-c1ccccc1)c(=O)n2Cc1c(F)cccc1F
4400 nM	210 nM	2000 nM	1600 nM	240 nM	31 nM	52 nM	2400 nM	230 nM	160 nM	1100 nM	2300 nM	1700 nM	29 nM	CC(=O)Nc1ccc(-c2sc3c(c2CN(C)Cc2ccccc2)c(=O)n(-c2ccccc2)c(=O)n3Cc2c(F)cccc2F)cc1
6000 nM	1100 nM	1400 nM	4000 nM	190 nM	30 nM	70 nM	1200 nM	70 nM	500 nM	900 nM	390 nM	600 nM	20 nM	CN(Cc1ccccc1)Cc1c(-c2ccc(NC(=O)NCc3ccccc3)cc2)sc2c1c(=O)n(-c1ccccc1)c(=O)n2Cc1c(F)cccc1F
